Holding throughout (format): functional
The test system of test [1] is A549. Description: Antiproliferative activity against human A549 cells by sulforhodamine B assay. The gist of the method:
(§1)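 Cells in RPMI 1640 (25 mM HEPES, 2 mM L-glutamine, 10% heat-inactivated FBS, antibiotics) at 37 °C, 5% CO2. Seeded at 3–5 × 10³/well with graded concentrations, paclitaxel as assay control, for 72 h. TCA-fixed, stained with 0.04% SRB, dye dissolved in 10 mM Tris, A515 read. GI50 is the concentration halving absorbance versus untreated cells; three or more experiments.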
In general terms: In SRB staining, fixed cells bind dye roughly in proportion to their protein.

The test system of test [2] is DU-145. Description: Antiproliferative activity against human DU145 cells by sulforhodamine B assay. The gist of the method:
as §1

In test [3] the test system is KB. Put plainly: Antiproliferative activity against human KB cells by sulforhodamine B assay. The gist of the method: as §1
A short description of test [4]: Antiproliferative activity against multidrug-resistant P-gp expressing human KBVIN cells by sulforhodamine B assay. The essentials:
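Vincristine-resistant KB subline kept in 100 nM vincristine, then grown 7–10 days without it before testing. RPMI 1640 with 10% FBS, 37 °C, 5% CO2. 3–5 × 10³ cells/well exposed 72 h to a concentration series, paclitaxel as assay control. SRB staining after TCA fixation, A515 read. GI50 is the 50% absorbance reduction versus untreated cells; three or more experiments.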

The nature of test [5]: Selectivity ratio of GI50 for human KB cells to GI50 for multidrug-resistant P-gp expressing human KBVIN cells. The gist of the method: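 Ratio of GI50 in parental KB to GI50 in P-gp-overexpressing KB-VIN. […] KB-VIN cells were grown 7–10 days without vincristine before the assay.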

As to `CCN1C[C@]2(C)CC[C@H](OC)[C@@]34[C@@H]5C[C@H]6[C@H](OC)[C@@H]5[C@@]5(C[C@@H]6OC)OCO[C@@]5([C@@H](OC(=O)c5cccc(C(F)(F)F)c5)[C@H]23)[C@@H]14`, the 50% growth inhibitory concentration (GI50) in test [1], in test [2], in test [3] and in test [4] was 10 µM in each case. For the same molecule, in test [5], the RatioGI50 is reported as 10.
`CCN1C(=O)[C@]2(C)CC[C@H](OC)[C@@]34[C@@H]5C[C@H]6[C@H](OC)[C@@H]5[C@@]5(C[C@@H]6OC)OCO[C@@]5([C@@H](O)[C@@H]32)[C@@H]14`: the GI50 in test [1], in test [2], in test [3] and in test [4] was above 20 µM each time. Also, the RatioGI50 in test [5] is listed as above 20.
As for `COC[C@]12CC[C@H](O)[C@]34C(NC1)[C@@](O)([C@@H](OC)[C@H]23)[C@@]1(O)C[C@H](OC)[C@H]2C[C@@H]4[C@@H]1[C@H]2OC`, the GI50 in test [1], in test [2], in test [3] and in test [4] was above 20 µM in each case. The RatioGI50 in test [5] is on record as above 20.
As for `CCN1C2OC3CCC2(COC)[C@H]2[C@H](OC)[C@]4(O)C1[C@@]32[C@@H]1C[C@H]2[C@H](O)[C@@H]1[C@]4(O)C[C@@H]2OC`, the GI50 in test [1], in test [2], in test [3] and in test [4] was above 20 µM each time. Besides, in test [5], the RatioGI50 is above 20.
As for `CCN1C[C@]2(COC)[C@H](O)C[C@H](O)[C@]34C1[C@@](O)([C@@H](O)[C@H]23)[C@@]1(O)C[C@H](OC)[C@H]2C[C@@H]4[C@@H]1[C@H]2O`, the GI50 in test [1], in test [2], in test [3] and in test [4] was above 20 µM each time. Moreover, in test [5], the RatioGI50 is listed as above 20.
For the molecule `CCN1C[C@]2(COC(=O)c3ccccc3N)CC[C@H](OC)[C@]34C1[C@@](O)([C@@H](OC)[C@H]23)[C@@]1(O)C[C@H](OC)[C@H]2C[C@@H]4[C@@H]1[C@H]2OC(C)=O`, the GI50 in test [1], in test [2], in test [3] and in test [4] was above 20 µM each time. For the same molecule, in test [5], the RatioGI50 is above 20.
Regarding `CCN1C(=O)[C@]2(COC(=O)c3ccccc3N)CC[C@H](OC)[C@]34C1[C@@](O)([C@@H](OC)[C@H]23)[C@@]1(O)C[C@H](OC)[C@H]2C[C@@H]4[C@@H]1[C@H]2OC`, the GI50 in test [1], in test [2], in test [3] and in test [4] was above 20 µM in each case. Also, the RatioGI50 in test [5] is listed as above 20.
For the molecule `CO[C@H]1[C@@H]2C[C@@H]3[C@H]1[C@](O)(C[C@@H]2OC)[C@@]1(O)C2NC(=O)[C@]4(COC(=O)c5ccccc5N)CC[C@H](OC)[C@@]23[C@@H]4[C@@H]1OC`, the GI50 in test [1], in test [2], in test [3] and in test [4] was above 20 µM throughout. Besides, the RatioGI50 in test [5] is recorded as above 20.
With `CO[C@H]1[C@@H]2C[C@@H]3[C@H]1[C@](O)(C[C@@H]2OC)[C@@]1(O)C2N=C[C@]4(COC(=O)c5ccccc5N)CC[C@H](OC)[C@@]23[C@@H]4[C@@H]1OC`, the GI50 in test [1], in test [2], in test [3] and in test [4] was above 20 µM each time. For the same molecule, the RatioGI50 in test [5] was above 20.
On to `CCN1C[C@]2(COC)CC[C@H](OC)[C@]34C1[C@@](O)([C@@H](OC)[C@H]23)[C@@]1(O)C[C@H](OC)[C@H]2C[C@@H]4[C@@H]1[C@H]2OC(C)=O`, for which the GI50 in test [1], in test [2], in test [3] and in test [4] was above 20 µM throughout. Also, the RatioGI50 in test [5] was above 20.

Values taken from ChEMBL document CHEMBL3400028, “Evaluation of Aconitum diterpenoid alkaloids as antiproliferative agents” (2015).
